Data taken from PMC6429430 (ACS Chemical Neuroscience, 2018).
Like-named read-outs stand apart in the source and are kept apart here.

How the values were obtained:
[1] = system: hippocampal LTP (Schaffer collateral-CA1); assay: LTP in 5xFAD mice; type: in vivo, mouse; conditions: aged 5xFAD mice, 1 mg/kg po for 14 days
How it was run: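 Aged 5xFAD mice on a C57BL/6J background (9–12 months) and age-matched WT mice were dosed by oral gavage once daily for 14 days (n = 8 per group). Hippocampal slices (350 μm) were held at room temperature for at least 1 h in oxygenated aCSF (pH 7.4), then perfused at 30 °C for 0.5 h in a multielectrode chamber. Schaffer collateral–CA1 LTP was recorded as normalised fEPSP slope over the last 10 min.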

[2] = system: human myeloid progenitors; assay: Colony forming cell; type: cell-based; conditions: human bone marrow cells, 14 days in culture
How it was run: (§1)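 Normal human bone marrow light-density cells, thawed rapidly and washed in IMDM + 10% FBS, were plated at 2.0 × 10^4 cells per culture. Medium was semisolid methylcellulose with rhIL-3 10 ng/mL, rhGM-CSF 10 ng/mL, rhSCF 50 ng/mL and Epo 3 U/mL. Compound was added at final 10, 2 and 0.4 μM, with 0.1% DMSO solvent control and 5-FU (1.0, 0.1, 0.01 μg/mL) as positive control. After 14 days, erythroid (CFU-E, BFU-E) and myeloid (CFU-GM) colonies were scored microscopically. Three replicate cultures were compared with solvent control by two-tailed t test.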

HDAC11 = molecular target: T1, HDAC11 (Homo sapiens, UniProt Q96DB2); assay: Recombinant HDAC isoform biochemical assay
T1 sequence (Q96DB2 1-347): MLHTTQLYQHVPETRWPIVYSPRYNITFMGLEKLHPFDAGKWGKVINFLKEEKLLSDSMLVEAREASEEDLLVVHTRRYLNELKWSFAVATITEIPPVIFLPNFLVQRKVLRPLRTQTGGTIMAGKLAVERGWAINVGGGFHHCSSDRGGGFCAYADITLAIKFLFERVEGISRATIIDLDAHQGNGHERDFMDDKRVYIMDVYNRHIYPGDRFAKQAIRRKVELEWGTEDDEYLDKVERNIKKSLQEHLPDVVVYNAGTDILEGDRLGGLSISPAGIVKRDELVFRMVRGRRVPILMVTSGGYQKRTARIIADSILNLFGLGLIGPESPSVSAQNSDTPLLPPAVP

[3] = Reported 2 week toxicity of CI-994 in dogs; type: in vivo, dog
[4] = cited from earlier work
[5] = rats, 1.5, 5, 15 mg/kg daily orally, 2 weeks; cited from earlier work
[6] = system: dendritic spines in CA1 region of the dorsal hippocampus; assay: Hippocampal dendritic spine density analysis; type: in vivo, mouse; conditions: WT mice
[7] = system: human erythroid progenitors; assay: Colony forming cell; type: cell-based; conditions: human bone marrow cells, 14 days in culture
How it was run: as §1

For `CC(=O)Nc1ccc(C(=O)Nc2ccccc2N)cc1` [CI-994], the “effect on impaired LTP” value [1] was “improves impaired LTP”, the “myeloid progenitors: % control at 10 μM” value [2] was 0 % control and the IC50 (HDAC11) was greater than 30 µM. For the same compound, the safety margin ([3]; HED at reported dog NOAEL vs efficacious HED) was 3.4 fold, the NOAEL at 2 weeks ([3]; dog, in vivo, 0.5 mg/kg) was 16.2 mg/kg and the “reported NOAEL in dogs” value ([4]; 2 weeks of daily dosing) was 0.5 mg/kg. The dose-limiting toxicity ([4]; dogs, 0.5, 2, 5 mg/kg daily, 2 weeks) was “primarily bone marrow suppression”, the “day 12 AUC” value ([4]; male dogs, 2 mg/kg daily) was 9.91 ng·h/mL and the dose-limiting toxicity [5] was “primarily bone marrow suppression”. For the same compound, the “increase in total spine density” value ([6]; 1 mg/kg daily oral for 14 days, vs vehicle) was 29%, the “dendritic spine density compared to vehicle-treated controls” value ([6]; oral daily 14 days, Rodin-A 1, 3, 6 mg/kg, CI-994 1 and 3 mg/kg) was “significant increases in spine density” and the “erythroid progenitors: % control at 10 μM” value [7] was 0 % control.
